Experimental data published in publication PMC3791465 (Nature Communications, 2013).

Legend:
[1] = system: p42/44 MAPK (T202/Y204); test: Immunoblot of p42/44 MAPK; assay type: cell-based, human; conditions: MCF-7 and KPL-3C cells, E2-stimulated
In short: (§1)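 Blots were run on nitrocellulose, blocked in 4% BlockAce for 1 h, probed with HRP secondary for 1 h and developed by ECL. Phospho-levels were quantified by densitometry. Representative of four independent experiments.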

[2] = system: ERE motif within intron 1 of the BIG3 gene; test: Luciferase assay, intronic ERE of BIG3; assay type: cell-based, human; conditions: MCF-7
[3] = system: BIG3 expression; test: BIG3 expression in MCF-7 cells; assay type: cell-based, human
[4] = system: Akt (S473); test: Immunoblot of Akt; assay type: cell-based, human; conditions: MCF-7 and KPL-3C cells, E2-stimulated
In short: as §1

[5] = system: ERα (S104/S106, S118, S167, S305 and Y537); test: Immunoblot of ERα phosphorylation; assay type: cell-based, human; conditions: MCF-7 and KPL-3C cells, at least 24 h
In short: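 Blots were on nitrocellulose with HRP secondary and ECL detection. Site-specific ERα phosphorylation was quantified by densitometry and expressed as fold over untreated cells at 0 h. Mean±s.e.m.; experiments were run more than three times in triplicate.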

[6] = system: MCF-7 xenograft in BALB/c nude mice; test: MCF-7 orthotopic xenograft tumour growth; assay type: in vivo, mouse; conditions: daily 6 μg per day E2, MCF-7
[7] = system: ERα / PHB2 chromatin-remodelling complexes; test: Co-immunoprecipitation of chromatin-remodelling complexes in nuclear fractions; assay type: cell-based, human; conditions: MCF-7 and KPL-3C cells, 24 h, E2 present
In short: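 Lysed in 0.1% NP-40 buffer, precleared with normal IgG/Protein G Sepharose 3 h at 4 °C, then incubated with anti-ERα or anti-PHB2 (5 μg) 12 h at 4 °C. Complexes captured on Protein G 1 h, washed three times, resolved by SDS–PAGE and immunoblotted.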

[8] = system: ERE within intron 1 of the BIG3 gene; test: ChIP on intronic ERE of BIG3; assay type: cell-based, human; conditions: MCF-7
[9] = system: MCF-7 cells; test: Cell cycle assay by flow cytometry, MCF-7; assay type: cell-based, human; conditions: MCF-7, 24 h
[10] = system: Akt, p42/44 MAPK and ERα phosphorylation; test: Immunoblot of phosphorylation in TAM-R MCF-7 and T47D cells; assay type: cell-based, human; conditions: tamoxifen alone or tamoxifen and E2
In short: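 Proteins separated, blotted to nitrocellulose, blocked 1 h, probed, then HRP secondary 1 h and ECL. Akt, p42/44 MAPK and ERα phosphorylation quantified by densitometry; experiments repeated more than three times in triplicate.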

Structure (SMILES): C[C@]12CC[C@@H]3c4ccc(O)cc4CC[C@H]3[C@@H]1CC[C@@H]2O [E2, 17-estradiol]
- p42/44 MAPK (T202/Y204) phosphorylation [1]: clearly increased in a time-dependent manner
- luciferase activity, intronic ERE from BIG3 [2]: robust luciferase activity
- BIG3 expression after E2 [3]: significantly upregulated in MCF-7 cells in a time-dependent manner
- Akt (S473) phosphorylation [4]: clearly increased in a time-dependent manner
- ERα phosphorylation at five sites [5]: clearly increased in response to E2 stimulation
- E2-induced tumour growth by E2 alone [6]: induced time-dependent growth of KPL-3C and MCF-7 tumours
- SRC-1 binding/recruitment to ERα [7]: recruited SRC-1 to ERα
- recruitment to intronic ERE of BIG3 [8]: recruitment of ERα and the co-activator SRC-1 was observed
- apoptotic (sub-G1) cell population [9]: 0.17%
- cell cycle distribution [9]: population of cells in the G2/M phase increased

Structure (SMILES): CC/C(=C(\c1ccccc1)c1ccc(OCCN(C)C)cc1)c1ccccc1 [tamoxifen]
- BIG3 expression after tamoxifen ([3]; real-time PCR and immunoblot): significant reduction in BIG3 expression at both the transcriptional and protein levels in a dose-dependent manner
- phosphorylation of Akt, p42/44 MAPK and ERα in TAM-R cells [10]: enhanced in response to tamoxifen alone
- apoptotic (sub-G1) cell population [9]: 0.91%
- cell cycle distribution [9]: population in the G1 phase increased
